Data taken from ChEMBL document CHEMBL1145117, “Structures and cytotoxic properties of trichoverroids and their macrolide analogues produced by saltwater culture of Myrothecium verrucaria” (J Med Chem, 2003).

Experiments:
786-0 = assay: In vitro antitumor activity against renal 786-0 tumor cell lines; type: functional, cell-based, Homo sapiens
RXF 393 = assay: In vitro antitumor activity against renal RXF 393 tumor cell lines; type: functional, cell-based, Homo sapiens; conditions: rxf 393
M14 = assay: In vitro antitumor activity against melanoma M14 tumor cell lines; type: functional, cell-based, Homo sapiens; conditions: m14
A498 = assay: In vitro antitumor activity against renal A498 tumor cell lines; type: functional, cell-based, Homo sapiens; conditions: a498
CCRF-CEM = assay: In vitro antitumor activity against leukemia CCRF-CEM tumor cell lines; type: functional, cell-based, Homo sapiens; conditions: ccrf-cem
MOLT-4 = assay: In vitro antitumor activity against leukemia MOLT-4 tumor cell lines; type: functional, cell-based, Homo sapiens; conditions: molt-4
MCF7 = assay: In vitro antitumor activity against breast MCF-7 tumor cell lines; type: functional, cell-based, Homo sapiens; conditions: mcf7
HCT-116 = assay: In vitro antitumor activity against colon HCT116 tumor cell lines; type: functional, cell-based, Homo sapiens; conditions: hct-116
NCI-H226 = assay: In vitro antitumor activity against NSCL NCI-H226 tumor cell lines; type: functional, cell-based, Homo sapiens; conditions: nci-h226
MDA-MB-435 = assay: In vitro antitumor activity against breast MDA-MB-435 tumor cell lines; type: functional, cell-based, Homo sapiens; conditions: mda-mb-435
HCT-15 = assay: In vitro antitumor activity against colon HCT-15 tumor cell lines; type: functional, cell-based, Homo sapiens; conditions: hct-15
Homo sapiens [1] = species on record: Homo sapiens; assay: Concentration giving 500 zone units against H116 colon tumor cell lines; type: functional
Summary of the method: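 Disk diffusion soft agar colony formation assay on human H116 colon tumor cells. Each sample was applied to a disk as 15 µL, and activity was read as zone units. The value is the sample concentration that gave 500 zone units.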

NCI-H522 = assay: In vitro antitumor activity against NSCL NCI-H522 tumor cell lines; type: functional, cell-based, Homo sapiens; conditions: nci-h522
UACC-62 = assay: In vitro antitumor activity against melanoma UACC-62 tumor cell lines; type: functional, cell-based, Homo sapiens; conditions: uacc-62
HL-60 = assay: In vitro antitumor activity against leukemia HL-60(TB) tumor cell lines; type: functional, cell-based, Homo sapiens; conditions: hl-60
SK-MEL-2 = assay: In vitro antitumor activity against melanoma SK-MEL-2 tumor cell lines; type: functional, cell-based, Homo sapiens; conditions: sk-mel-2
COLO 205 = assay: In vitro antitumor activity against colon COLO 205 tumor cell lines; type: functional, cell-based, Homo sapiens; conditions: colo 205
A549 = assay: In vitro antitumor activity against NSCL A549/ATCC tumor cell lines; type: functional, cell-based, Homo sapiens; conditions: a549
MDA-N = assay: In vitro antitumor activity against breast MDA-N tumor cell lines; type: functional, cell-based, Homo sapiens; conditions: mda-n
NCI-H125 = assay: Selectivity was evaluated against human ZH125 lung non small cell carcinoma cell lines-CEM lymphocytic leukemia cell lines at a concentration of 0.24 ug/mL; type: functional, cell-based
Summary of the method: (§1)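 Disk diffusion soft agar colony formation assay; sample applied to disk (15 μL); cytotoxicity read as zone units. Differential = zone difference between a solid tumor line (murine Colon38; human colon H116, lung H125) and leukemia (murine L1210, human CEM) or normal bone marrow CFU-GM (murine/human). Solid tumor selective if differential exceeds 250 units.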

L1210 = assay: Selectivity was evaluated murine tumor against ZL1210 lymphocytic leukemia cell lines- ZCFU-GM normal bone marrow cell lines at a concentration of 0.24 ug/mL; type: functional, cell-based; conditions: Mus musculus; summary of the method: as §1
MC-38 [2] = assay: Selectivity was evaluated against murine tumor ZC38 colon adenocarcinoma cell lines- ZCFU-GM normal bone marrow cell lines at a concentration of 0.24 ug/mL; type: functional, cell-based; conditions: Mus musculus; summary of the method: as §1
MC-38 [3] = assay: Selectivity was evaluated against Murine tumor ZC38 colon adenocarcinoma cell lines- ZL1210 lymphocytic leukemia cell lines at a concentration of 0.24 ug/mL; type: functional, cell-based; conditions: Mus musculus; summary of the method: as §1
colon = assay: Selectivity was evaluated against human ZH116 colon cell lines-CEM lymphocytic leukemia cell lines at a concentration of 0.24 ug/mL; type: functional, cell-based; summary of the method: as §1
Homo sapiens [4] = species on record: Homo sapiens; assay: Activity relative to compound 3 (set to 1.0) was evaluated against H116 colon tumor cell lines; type: functional
Summary of the method: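 Disk diffusion soft agar colony formation assay on human H116 colon tumor cells, with 15 µL of sample applied to a disk and zone units read. Relative activity = (dilution required for 500 zone units × 100)/(mg/mL), normalised to a reference compound set at 1.0.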

Row | Structure (SMILES) | IC50 (786-0) | IC50 (RXF 393) | IC50 (M14) | IC50 (A498) | IC50 (CCRF-CEM) | IC50 (MOLT-4) | IC50 (MCF7) | IC50 (HCT-116) | IC50 (NCI-H226) | IC50 (MDA-MB-435) | IC50 (HCT-15) | Concentration (Homo sapiens [1]) | IC50 (NCI-H522) | IC50 (UACC-62) | IC50 (HL-60) | IC50 (SK-MEL-2) | IC50 (COLO 205) | IC50 (A549) | IC50 (MDA-N) | other results
1 | CC1=C[C@H]2O[C@@H]3[C@H](O)[C@H]4OC(=O)/C=C\C=C\[C@H]([C@@H](C)O)OCC/C(C)=C/C(=O)OC[C@@]2(CC1)[C@]4(C)[C@]31CO1 | 59 nM | 57 nM | < 1 nM | 9 nM | > 10000 nM | > 10000 nM | > 10000 nM | < 1 nM | 7 nM | 4 nM | > 10000 nM | 0.14 µg/mL | > 10000 nM | 9 nM | 10 nM | > 10000 nM | > 10000 nM | – | – | –
2 | CC1=C[C@H]2O[C@@H]3C[C@H]4OC(=O)/C=C\C=C\[C@H]([C@H](C)O)OCC/C(C)=C/C(=O)OC[C@@]2(CC1)[C@]4(C)[C@]31CO1 | – | – | – | – | – | – | – | – | – | – | – | 8.6 µg/mL | – | – | – | – | – | – | – | –
3 | CC(=O)OC(C)[C@@H](O)/C=C/C=C\C(=O)O[C@@H]1CC2O[C@@H]3C=C(C)CC[C@]3(COC(=O)/C=C(\C)CCO)[C@]1(C)[C@]21CO1 (stereo partly drawn) [13`-ACETYLTRICHOVERRIN B] | > 10000 nM | > 10000 nM | 9000 nM | 2380 nM | > 10000 nM | > 10000 nM | > 10000 nM | > 10000 nM | 4870 nM | 2260 nM | > 10000 nM | 31 µg/mL | 1210 nM | 9560 nM | > 10000 nM | > 10000 nM | 612 nM | 9770 nM | 5080 nM | –
4 | CC1=C[C@H]2O[C@@H]3C[C@H]4OC(=O)/C=C\C=C\[C@H]([C@H](C)O)OCC[C@@H](C)[C@H](O)C(=O)OC[C@@]2(CC1)[C@]4(C)[C@]31CO1 [(6'R,13'S) ISORORIDIN A] | > 10000 nM | 10 nM | 10 nM | 6 nM | > 10000 nM | > 10000 nM | > 10000 nM | > 10000 nM | – | 31 nM | > 10000 nM | 0.9 µg/mL | 95 nM | 2 nM | > 10000 nM | > 10000 nM | 8 nM | > 10000 nM | 8 nM | –
5 | CC(=O)OC[C@]12CCC(C)=C[C@H]1O[C@@H]1[C@H](O)[C@@H](OC(C)=O)[C@@]2(C)[C@]12CO2 [ANGUIDIN] | < 1 nM | < 1 nM | < 1 nM | < 1 nM | < 1 nM | < 1 nM | < 1 nM | < 1 nM | < 1 nM | < 1 nM | < 1 nM | 0.24 µg/mL | < 1 nM | < 1 nM | < 1 nM | < 1 nM | < 1 nM | < 1 nM | < 1 nM | Selectivity (NCI-H125): 0 zone unit; Selectivity (L1210): 150 zone unit; Selectivity (MC-38 [2]): 0 zone unit; Selectivity (MC-38 [3]): -150 zone unit; Selectivity (colon): -100 zone unit; Relative activity (Homo sapiens [4]): 423
6 | CC1=C[C@H]2O[C@@H]3C[C@H]4OC(=O)/C=C\C=C\[C@H]([C@@H](C)O)OCC[C@@H](C)[C@H](O)C(=O)OC[C@@]2(CC1)[C@]4(C)[C@]31CO1 [RORIDIN A] | 40 nM | 2 nM | < 1 nM | 316 nM | > 10000 nM | > 10000 nM | > 10000 nM | > 10000 nM | 3 nM | 6 nM | > 10000 nM | 0.78 µg/mL | < 1 nM | 5 nM | > 10000 nM | 3 nM | 3 nM | > 10000 nM | 3 nM | –
7 | CC1=C[C@H]2O[C@@H]3[C@H](O)[C@H]4OC(=O)/C=C\C=C\[C@H]([C@H](C)O)OCC/C(C)=C/C(=O)OC[C@@]2(CC1)[C@]4(C)[C@]31CO1 [RORIDIN L] | – | > 10000 nM | 24 nM | 19 nM | > 10000 nM | > 10000 nM | > 10000 nM | > 10000 nM | 91 nM | 20 nM | > 10000 nM | 1.3 µg/mL | 21 nM | 18 nM | > 10000 nM | 24 nM | 13 nM | > 10000 nM | 21 nM | –
8 | CC1=C[C@H]2O[C@@H]3[C@H](O)[C@H]4OC(=O)/C=C\C=C\[C@@H]5O[C@H](C/C(C)=C/C(=O)OC[C@@]2(CC1)[C@]4(C)[C@]31CO1)O[C@H]5C [RORIDIN M] | > 10000 nM | 2180 nM | 75 nM | 583 nM | > 10000 nM | > 10000 nM | > 10000 nM | 75 nM | 157 nM | 137 nM | 483 nM | 41 µg/mL | 26 nM | 409 nM | > 10000 nM | 260 nM | – | > 10000 nM | 83 nM | –
9 | CC1=C[C@H]2OC3C[C@@H](OC(=O)/C=C\C=C\[C@H](O)[C@H](C)O)[C@](C)([C@@]2(COC(=O)/C=C(\C)CCO)CC1)[C@]31CO1 [TRICHOVERRIN A] | > 10000 nM | > 10000 nM | 7870 nM | 6960 nM | > 10000 nM | > 10000 nM | > 10000 nM | > 10000 nM | 8410 nM | 2700 nM | > 10000 nM | 163 µg/mL | 936 nM | > 10000 nM | > 10000 nM | 7540 nM | 1310 nM | 5440 nM | 7780 nM | –
10 | CC1=C[C@H]2OC3C[C@@H](OC(=O)/C=C\C=C\[C@H](O)[C@@H](C)O)[C@](C)([C@@]2(COC(=O)/C=C(\C)CCO)CC1)[C@]31CO1 [TRICHOVERRIN B] | > 10000 nM | > 10000 nM | 7100 nM | 8160 nM | > 10000 nM | > 10000 nM | > 10000 nM | > 10000 nM | 6930 nM | 5490 nM | > 10000 nM | 175 µg/mL | 904 nM | > 10000 nM | > 10000 nM | 8910 nM | 4020 nM | 6210 nM | > 10000 nM | –
11 | CC1=C[C@H]2O[C@@H]3C[C@H]4OC(=O)/C=C\C=C\C(=O)OCC[C@@H](C)[C@H](O)C(=O)OC[C@@]2(CC1)[C@]4(C)[C@]31CO1 [VERRUCARIN A] | – | > 10000 nM | < 1 nM | 3 nM | > 10000 nM | > 10000 nM | 1200 nM | > 10000 nM | 4 nM | 4 nM | 8100 nM | 0.78 µg/mL | < 1 nM | 5 nM | > 10000 nM | 8 nM | < 1 nM | > 10000 nM | 82 nM | –
12 | CC1=C[C@H]2O[C@@H]3[C@H](O)[C@H]4OC(=O)/C=C\C=C\C(=O)OCC/C(C)=C/C(=O)OC[C@@]2(CC1)[C@]4(C)[C@]31CO1 [VERRUCARRIN M] | > 10000 nM | 84 nM | 8 nM | 53 nM | > 10000 nM | > 10000 nM | > 10000 nM | – | 33 nM | 14 nM | 73 nM | 30 µg/mL | < 1 nM | 57 nM | > 10000 nM | 37 nM | 7 nM | – | 14 nM | –
